Reference: BindingDB's records for doi:10.1016/j.bmc.2018.01.022 (Csic and Universidad De Sevilla, 2018)
pIC50: −log10 of the molar value.

Tests used:
Midkine = biological target: T1, Midkine (Homo sapiens, UniProt P21741); assay: Inhibition of fluorescein labelled heparin-like hexasaccharide probe binding to recombinant human midkine after 5 mins by fluorescence polarization assay
T1 sequence (P21741 whole entry): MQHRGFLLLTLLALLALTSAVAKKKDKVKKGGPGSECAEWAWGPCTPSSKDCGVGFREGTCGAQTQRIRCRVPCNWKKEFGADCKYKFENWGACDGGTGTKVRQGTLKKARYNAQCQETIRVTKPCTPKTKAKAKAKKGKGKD
In short: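 Recombinant human midkine at 63 nM final with 10 nM fluorescein-labelled heparin-like hexasaccharide probe in PBS (10 mM, pH 7.4) plus 0.5% BSA. […] Shaken 5 min in the dark; polarization read at ex 485 / em 535 nm. Triplicate wells averaged, one-site competition fit for IC50. At least three independent experiments.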

[1] = biological target: Fibroblast growth factor 2 (Homo sapiens, UniProt P09038); assay: Inhibition of fluorescein labelled heparin-like hexasaccharide probe binding to recombinant human FGF-2 after 5 mins by fluorescence polarization assay
Chain of Fibroblast growth factor 2 (P09038 143-288 limits assumed): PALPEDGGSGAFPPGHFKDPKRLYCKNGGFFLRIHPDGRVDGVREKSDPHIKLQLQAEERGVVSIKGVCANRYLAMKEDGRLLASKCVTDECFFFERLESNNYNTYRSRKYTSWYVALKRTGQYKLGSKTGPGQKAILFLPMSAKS
In short: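 Competition fluorescence polarization in PBS (10 mM, pH 7.4) with 0.5% BSA final. Recombinant human FGF-2 at 97 nM final, fluorescein-labelled heparin-like hexasaccharide probe at 10 nM final, inhibitor serially diluted, final 25 µM to 12.5 nM. Shaken 5 min in the dark, then read at ex 485 / em 535 nm. Triplicate wells. One-site competitive fit against log concentration gives IC50. Mean ± SD of three independent experiments.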

pIC50 (Midkine)	pIC50 [1]	SMILES
< 3.60		COc1ccc(O[C@@H]2O[C@H](CO)[C@@H](O[C@@H]3O[C@H](COS(=O)(=O)O)[C@@H](OS(=O)(=O)O)[C@H](O)[C@H]3NC(C)=O)[C@H](O)[C@H]2O)cc1
6.57	5.62	COc1ccc(O[C@@H]2O[C@H](COC(=O)CCC(F)(F)C(F)(F)C(F)(F)C(F)(F)C(F)(F)C(F)(F)C(F)(F)C(F)(F)F)[C@@H](O[C@@H]3O[C@H](COS(=O)(=O)O)[C@@H](OS(=O)(=O)O)[C@H](O[C@@H]4O[C@H](COC(=O)C(C)(C)C)[C@@H](O[C@@H]5O[C@H](COS(=O)(=O)O)[C@@H](OS(=O)(=O)O)[C@H](OC(=O)CCC(C)=O)[C@H]5N5C(=O)c6ccccc6C5=O)[C@H](OCc5ccccc5)[C@H]4OC(=O)c4ccccc4)[C@H]3N3C(=O)c4ccccc4C3=O)[C@H](OCc3ccccc3)[C@H]2OC(=O)c2ccccc2)cc1
6.15		COc1ccc(O[C@@H]2O[C@H](COC(=O)CCC(F)(F)C(F)(F)C(F)(F)C(F)(F)C(F)(F)C(F)(F)C(F)(F)C(F)(F)F)[C@@H](O[C@@H]3O[C@H](COS(=O)(=O)O)[C@@H](OS(=O)(=O)O)[C@H](OC(=O)CCC(C)=O)[C@H]3N3C(=O)c4ccccc4C3=O)[C@H](OCc3ccccc3)[C@H]2OC(=O)c2ccccc2)cc1
< 3.60		COc1ccc(O[C@@H]2O[C@H](CO)[C@@H](O[C@@H]3O[C@H](COS(=O)(=O)O)[C@@H](OS(=O)(=O)O)[C@H](O)[C@H]3NC(C)=O)[C@H](OCc3ccccc3)[C@H]2O)cc1
